Data set [1] has as its system Homo sapiens. Briefly: Drug level in human plasma with normal renal function assessed as CMMG level at 2000 mg, po every 6 hrs measured after fifth dose by LC/MS. The format is ADME, organism-based. The following applies: in vivo, read-out: Drug uptake. The procedure, abridged: (§1)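 Six volunteers with normal renal function fasted from 8 h before to 2 h after the fifth dose. Intrathecal-catheter CSF and venous blood were sampled at 0–8 h and stored at −70°C. Noncompartmental Cmax, tmax and AUCτ (0–6 h) were derived; Cavg = AUCτ/τ.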

Data set [2] concerns Homo sapiens. Put plainly: Drug level in human plasma with chronic kidney disease assessed as CMMG level at 1500 mg, po every 12 hrs measured after fifth dose by LC/MS. The format is ADME, organism-based. The following applies: in vivo, read-out: Drug uptake. The procedure, abridged:
(§2)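 Three CKD adults (CrCl ~15–30 ml/min) fasted around the final dose. Lumbar intrathecal catheter CSF and EDTA venous blood were taken predose and at 0.5–8 h plus 12 h, then stored at −70°C. Metabolites in serum/CSF were measured by SPE with isotope-labelled internal standards, reversed-phase HPLC and positive-ion MRM MS.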

For data set [3], the system named is Homo sapiens. Briefly: Drug level in human CSF with normal renal function assessed as CMMG level at 2000 mg, po every 6 hrs measured after fifth dose by LC/MS. The following applies: in vivo, read-out: Drug uptake. The class given is ADME, organism-based. The procedure, abridged: as §1
Data set [4] relates to Homo sapiens. Put plainly: Drug level in human CSF with chronic kidney disease assessed as CMMG level at 1500 mg, po every 12 hrs measured after fifth dose by LC/MS. Particulars: in vivo, read-out: Drug uptake. The class given is ADME, organism-based. An outline of the steps:
as §2

For data set [5], the system named is Homo sapiens. Put plainly: Cmax in human systemic circulation with normal renal function assessed as CMMG level at 2000 mg, po every 6 hrs measured after fifth dose by LC/MS. The format is ADME, organism-based. More on the design: dose 2000 mg, route oral. The following applies: in vivo. An outline of the steps:
as §1

Data set [6] has as its system Homo sapiens. Put plainly: Cmax in human CSF with normal renal function assessed as CMMG level at 2000 mg, po every 6 hrs measured after fifth dose by LC/MS. The class given is ADME, organism-based, Cerebrospinal fluid. Also on record: dose 2000 mg, route oral. The following applies: in vivo. An outline of the steps: as §1
For data set [7], the system named is Homo sapiens. Briefly: Cmax in human systemic circulation with chronic kidney disease assessed as CMMG level at 1500 mg, po every 12 hrs measured after fifth dose by LC/MS. The class given is ADME, organism-based. More on the design: dose 1500 mg, route oral. Particulars: in vivo. An outline of the steps:
as §2

In data set [8] the test system is Homo sapiens. Put plainly: Cmax in human CSF with chronic kidney disease assessed as CMMG level at 1500 mg, po every 12 hrs measured after fifth dose by LC/MS. The format is ADME, organism-based, Cerebrospinal fluid. Also on record: dose 1500 mg, route oral. Particulars: in vivo. An outline of the steps: as §2
The subject of data set [9] is Homo sapiens. Put plainly: Tmax in human systemic circulation with normal renal function assessed as CMMG level at 2000 mg, po every 6 hrs measured after fifth dose by LC/MS. The class given is ADME, organism-based. The following applies: in vivo. The procedure, abridged:
as §1

Data set [10] deals with Homo sapiens. Briefly: Tmax in human CSF with normal renal function assessed as CMMG level at 2000 mg, po every 6 hrs measured after fifth dose by LC/MS. The format is ADME, organism-based, Cerebrospinal fluid. Particulars: in vivo. An outline of the steps:
as §1

For data set [11], the system named is Homo sapiens. Briefly: Tmax in human systemic circulation with chronic kidney disease assessed as CMMG level at 1500 mg, po every 12 hrs measured after fifth dose by LC/MS. The class given is ADME, organism-based. The following applies: in vivo. An outline of the steps: as §2
For data set [12], the system named is Homo sapiens. Put plainly: Tmax in human CSF with chronic kidney disease assessed as CMMG level at 1500 mg, po every 12 hrs measured after fifth dose by LC/MS. The class given is ADME, organism-based, Cerebrospinal fluid. The following applies: in vivo. The procedure, abridged:
as §2

The subject of data set [13] is Homo sapiens. Briefly: AUC (0 to 6 hrs) in human systemic circulation with normal renal function assessed as CMMG level at 2000 mg, po every 6 hrs measured after fifth dose by LC/MS. The format is ADME, organism-based, Plasma. The following applies: in vivo. More on the design: dose 2000 mg, time < 6 hr, route oral. The procedure, abridged:
as §1

For data set [14], the system named is Homo sapiens. Put plainly: AUC (0 to 6 hrs) in human CSF with normal renal function assessed as CMMG level at 2000 mg, po every 6 hrs measured after fifth dose by LC/MS. The format is ADME, organism-based. Also on record: time < 6 hr, dose 2000 mg, route oral. The following applies: in vivo. An outline of the steps:
as §1

For data set [15], the system named is Homo sapiens. Briefly: AUC (0 to 12 hrs) in human systemic circulation with chronic kidney disease assessed as CMMG level at 1500 mg, po every 12 hrs measured after fifth dose by LC/MS. More on the design: dose 1500 mg, time < 12 hr, route oral. The class given is ADME, organism-based. Particulars: in vivo. An outline of the steps:
as §2

Data set [16] relates to Homo sapiens. Put plainly: AUC (0 to 12 hrs) in human CSF with chronic kidney disease assessed as CMMG level at 1500 mg, po every 12 hrs measured after fifth dose by LC/MS. The class given is ADME, organism-based. Also on record: time < 12 hr, dose 1500 mg, route oral. The following applies: in vivo. An outline of the steps:
as §2

In data set [17] the test system is Homo sapiens. Put plainly: Ratio of Cmax in human CSF to Cmax in human plasma with normal renal function assessed as CMMG level at 2000 mg, po every 6 hrs measured after fifth dose by LC/MS. The format is ADME, organism-based. The procedure, abridged:
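For each normal-renal-function subject, the metabolite CSF Cmax was divided by the serum Cmax from samples taken 0–8 h after the fifth dose. Both were measured by LC/MS with isotope-labelled internal standards, and the ratio is given as mean ± SD.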

Data set [18] relates to Homo sapiens. Put plainly: Ratio of Cmax in human CSF to Cmax in human plasma with chronic kidney disease assessed as CMMG level at 1500 mg, po every 12 hrs measured after fifth dose by LC/MS. The format is ADME, organism-based.
The nature of data set [19]: Drug level in human plasma with normal renal function at 2000 mg, po every 6 hrs measured after fifth dose by radioimmunoassay. The class given is ADME, organism-based. Particulars: read-out: Drug uptake. An outline of the steps:
(§3)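 Six subjects with normal renal function took valacyclovir 2,000 mg orally every 6 h for 5 doses, fasting from 8 h before to 2 h after the fifth dose. Plasma was drawn at 0, 0.5, 1, 1.5, 2, 3, 4, 6 and 8 h. Acyclovir was measured by scintillation proximity radioimmunoassay (LLQ 14.1 ng/ml). Noncompartmental analysis gave AUC over 0–6 h, Cmax and tmax, with Cavg = AUCτ/τ.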

Data set [20] can be described thus: Drug level in human plasma with chronic kidney disease at 1500 mg, po every 12 hrs measured after fifth dose by radioimmunoassay. The class given is ADME, organism-based. Particulars: read-out: Drug uptake. The procedure, abridged:
(§4)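 Three chronic kidney disease subjects (CrCl ∼15 to 30 ml/min) took valacyclovir 1,500 mg orally every 12 h for 5 doses, fasting from 8 h before to 2 h after the fifth dose. Plasma was drawn at 0, 0.5, 1, 1.5, 2, 3, 4, 6, 8 and 12 h. Acyclovir was measured by scintillation proximity radioimmunoassay.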

The nature of data set [21]: Drug level in human CSF with normal renal function at 2000 mg, po every 6 hrs measured after fifth dose by radioimmunoassay. The class given is ADME, organism-based. Particulars: read-out: Drug uptake. The procedure, abridged:
(§5)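 Normal-renal-function subjects (n=6) took an oral dose every 6 h for 5 doses. Serial lumbar-catheter CSF was collected on ice predose through 8 h after the last dose. Acyclovir was assayed by scintillation proximity radioimmunoassay validated for CSF (range 1.4–90 ng/ml; 1:10 dilution; LLQ 14.1 ng/ml). Cmax, tmax and AUCτ over 0–6 h were computed noncompartmentally.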

A short description of data set [22]: Drug level in human CSF with chronic kidney disease at 1500 mg, po every 12 hrs measured after fifth dose by radioimmunoassay. The format is ADME, organism-based. The following applies: read-out: Drug uptake. An outline of the steps: (§6)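 CKD subjects (n=3) received an oral dose every 12 h for 5 doses. CSF was drawn through an indwelling lumbar catheter predose and at 0.5, 1, 1.5, 2, 3, 4, 6, 8 and 12 h after the fifth dose. Acyclovir was quantified by automated scintillation proximity radioimmunoassay with a monoclonal antibody; the standard curve was 1.4–90 ng/ml and LLQ 14.1 ng/ml. Noncompartmental parameters were calculated over 0–12 h.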

Data set [23] can be described thus: Cmax in human systemic circulation with normal renal function at 2000 mg, po every 6 hrs measured after fifth dose by radioimmunoassay. The class given is ADME, organism-based. More on the design: dose 2000 mg, route oral. The following applies: plasma. The procedure, abridged: as §3
A short description of data set [24]: Cmax in human CSF with normal renal function at 2000 mg, po every 6 hrs measured after fifth dose by radioimmunoassay. The class given is ADME, organism-based, Cerebrospinal fluid. More on the design: dose 2000 mg, route oral. The procedure, abridged: as §5
Data set [25] can be described thus: Cmax in human systemic circulation with chronic kidney disease at 1500 mg, po every 12 hrs measured after fifth dose by radioimmunoassay. Particulars: plasma. The class given is ADME, organism-based. Also on record: dose 1500 mg, route oral. An outline of the steps:
as §4

Data set [26] can be described thus: Cmax in human CSF with chronic kidney disease at 1500 mg, po every 12 hrs measured after fifth dose by radioimmunoassay. The format is ADME, organism-based, Cerebrospinal fluid. More on the design: dose 1500 mg, route oral. An outline of the steps:
as §6

A short description of data set [27]: Tmax in human systemic circulation with normal renal function at 2000 mg, po every 6 hrs measured after fifth dose by radioimmunoassay. The class given is ADME, organism-based. Particulars: plasma. An outline of the steps:
as §3

Data set [28] is described as follows: Tmax in human CSF with normal renal function at 2000 mg, po every 6 hrs measured after fifth dose by radioimmunoassay. The class given is ADME, organism-based, Cerebrospinal fluid. An outline of the steps: as §5
The nature of data set [29]: Tmax in human systemic circulation with chronic kidney disease at 1500 mg, po every 12 hrs measured after fifth dose by radioimmunoassay. Particulars: plasma. The class given is ADME, organism-based. An outline of the steps: as §4
A short description of data set [30]: Tmax in human CSF with chronic kidney disease at 1500 mg, po every 12 hrs measured after fifth dose by radioimmunoassay. The format is ADME, organism-based, Cerebrospinal fluid. An outline of the steps:
as §6

Data set [31] can be described thus: AUC (0 to 6 hrs) in human systemic circulation with normal renal function at 2000 mg, po every 6 hrs measured after fifth dose by radioimmunoassay. The class given is ADME, organism-based. Also on record: time < 6 hr, dose 2000 mg, route oral. The following applies: plasma. The procedure, abridged:
as §3

The nature of data set [32]: AUC (0 to 6 hrs) in human CSF with normal renal function at 2000 mg, po every 6 hrs measured after fifth dose by radioimmunoassay. The format is ADME, organism-based. More on the design: time < 6 hr, dose 2000 mg, route oral. The procedure, abridged:
as §5

Data set [33] can be described thus: AUC (0 to 12 hrs) in human systemic circulation with chronic kidney disease at 1500 mg, po every 12 hrs measured after fifth dose by radioimmunoassay. The following applies: plasma. The format is ADME, organism-based. Also on record: dose 1500 mg, time < 12 hr, route oral. An outline of the steps: as §4
A short description of data set [34]: AUC (0 to 12 hrs) in human CSF with chronic kidney disease at 1500 mg, po every 12 hrs measured after fifth dose by radioimmunoassay. Also on record: time < 12 hr, dose 1500 mg, route oral. The class given is ADME, organism-based. An outline of the steps:
as §6

Broadly, the Cmax is the peak of the concentration-time curve. One may read the Tmax as the time from dosing to the highest level. One may read the AUC as the area under the concentration-time curve, a measure of exposure. `Nc1nc2c(ncn2COCC(=O)O)c(=O)[nH]1`: the concentration in data set [1] was found to be 2.9 µM; in data set [2], 12 µM; in [3], 0.07 µM; in data set [4] it was 0.31 µM. Further, the Cmax in data set [5] is 4.1 µM; in data set [6] it was 0.095 µM; in data set [7] it was 15 µM; in data set [8], 0.37 µM. For the same compound, the Tmax was found to be 3.3 h in data set [9], 1.8 h in data set [10], 4.3 h in [11] and 6.7 h in data set [12]. For the same compound, the exposure (AUC) in data set [13] was determined as 17 µM·h; in data set [14], 0.42 µM·h; in data set [15], 148 µM·h; in [16] it was 3.8 µM·h. Besides, the Ratio in [17] and in data set [18] was 0.025 in each case.

For `Nc1nc2c(ncn2COCCO)c(=O)[nH]1` [ACYCLOVIR], the concentration at 6 h amounted to 23 µM in data set [19] and 6.25 µM in data set [21]. Besides, the concentration at 12 h in data set [20] is 48 µM; in data set [22], 13.3 µM. The Cmax amounted to 42 µM in [23], 7.8 µM in data set [24], 82 µM in data set [25] and 16 µM in data set [26]. In addition, the Tmax in data set [27] was 2.1 h; in data set [28], 2.3 h; in [29], 2 h; in data set [30] it was 5.3 h. Besides, the AUC at 6 h in data set [31] was 137 µM·h; in data set [32] it was 37 µM·h. Further, the AUC at 12 h in data set [33] turned out to be 577 µM·h; in [34], 159 µM·h.
